High-throughput results deposited in PubChem by The Scripps Research Institute Molecular Screening Center.
Compounds with a hit are over-represented: about 2.6% of the library has one in this group of screens.
HTRA1 inh: inhibitors of human serine peptidase HTRA1; recombinant HTRA1, FP-rhodamine activity-based probe, fluorescence polarization; inhibition, % at 5.96 µM; AID 504803; 340,000 compounds, 0.5% hits; Q92743; in the data active = inhibition above about 36%;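 also: 0% = enzyme with DMSO and 100% = wells lacking enzyme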
Target sequence (Q92743 whole entry, looked up): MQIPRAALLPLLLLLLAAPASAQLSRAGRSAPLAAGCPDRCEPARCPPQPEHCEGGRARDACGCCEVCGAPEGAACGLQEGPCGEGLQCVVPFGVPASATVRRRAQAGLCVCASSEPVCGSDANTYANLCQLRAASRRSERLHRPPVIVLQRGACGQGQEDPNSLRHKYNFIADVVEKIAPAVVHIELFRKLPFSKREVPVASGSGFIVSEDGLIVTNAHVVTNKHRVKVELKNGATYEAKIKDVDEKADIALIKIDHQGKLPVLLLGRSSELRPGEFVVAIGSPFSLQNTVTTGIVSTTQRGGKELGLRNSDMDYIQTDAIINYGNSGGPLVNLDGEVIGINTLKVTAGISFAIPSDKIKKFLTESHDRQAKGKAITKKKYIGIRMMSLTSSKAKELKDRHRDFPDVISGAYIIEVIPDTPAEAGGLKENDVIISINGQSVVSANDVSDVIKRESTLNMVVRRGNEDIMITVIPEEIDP
TCR-CD3 inh: human TCR-CD3 binding inhibition. TAMRA-labeled TCR probe fluorescence, biochemical. inhibition, % at 9.4 µM. 360,000 compounds, 0.37% hits; in the data active = inhibition above about 19%;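 also: recombinant mutant TCR 2C K166C tagged with TAMRA read by polarization; 0% = receptor in buffer alone and 100% = receptor with positive control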
PRMT1 inh: inhibitors of human PRMT1 | Q99873 | AID 652257 | inhibition, % at 2.79 µM | 370,000 compounds, 1.3% hits | recombinant PRMT1, activity-based probe fluorescence polarization;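 active = inhibition above about 21% made by adding two undisclosed values, limit read from the data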
mABHD4 FP: inhibitors of mouse ABHD4; Q8VD66; purified mABHD4, FP-Rh probe fluorescence polarization; inhibition, % at 8.92 µM; 370,000 compounds, 0.54% hits;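 active = inhibition exceeding the mean over every tested compound plus 3 SD, cut at about 30% in these data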;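 also: 0% = plate median of compound wells and 100% = S159A mutant with DMSO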
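system = mouse ABHD4 enzyme, wild type | medium = HEPES pH 7.0, NaCl, Pluronic buffer | also added = FP-Rh probe | incubation = Enzyme–compound pre-incubation 45 min, then probe 60 min, both 25 °C | technique = fluorescence polarization, excitation 525 nm, emission 598 nm, BODIPY TMR filters | controls = S159A mutant high control, sample median low control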
SIAE inh: inhibitors of human sialic acid acetylesterase SIAE | Q9HAT2 | SIAE FP-Rh probe binding, fluorescence polarization | inhibition, % at 9.66 µM | 370,000 compounds, 0.69% hits | AID 1053197;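 active = inhibition above a cutoff: mean of compounds within the control limits plus 3 SD of those, cut at about 17% in these data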;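 also: 0% = plate median of compound wells and 100% = probe without SIAE protein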
PRMT1 confirm: PRMT1 (human) inhibition, FP confirmation. AID 687036. inhibition, % at 2.79 µM. shares compounds with PRMT1 inh. recombinant His-PRMT1, activity-based probe fluorescence polarization. 3,300 compounds, 42% hits;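 active = mean inhibition across replicates above the hit cutoff derived for the earlier primary screen, cut at about 22% in these data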
Numbers without * were called inactive; . = no result given.

SMILES | HTRA1 inh | TCR-CD3 inh | PRMT1 inh | mABHD4 FP | SIAE inh | PRMT1 confirm
Cc1ccccc1CN1CCCCC(NC(=O)C2CCC2)C1=O (stereo not given) | . | . | -3.8 | -2.6 | 2.6 | .
CSCC(C)N1CCC(n2nccc2NC(=O)CCCc2ccccc2)CC1 (stereo not given) | 9.5 | 0.6 | 30.5* | -10.1 | -5.2 | 23.9*
COC(=O)C1=C(C)N(Cc2ccc(C(F)(F)F)cc2)C(=NCc2ccc(C(F)(F)F)cc2)NC1c1ccc(F)cc1 (stereo not given) | . | -2.2 | 1.5 | 26.3 | 0.1 | .
CSc1nc(=S)cc(C)[nH]1 | -3.6 | 8.1 | 83.3* | 6.8 | 5.9 | 88.8*
O=C(CCC(=O)c1cccs1)NCCc1ccc(F)cc1 | -21.5 | 11.2 | 26.3* | 1.7 | 1.7 | -1.8
N#Cc1c(-c2ccco2)nc(SCC(=O)Nc2cccc(Cl)c2)[nH]c1=O | -47.8 | 13.6 | 46.4* | -23.0 | -28.0 | 10.8
Cc1ccc(-c2nnc(SCc3ccc([N+](=O)[O-])cc3)n2-c2ccccc2)cc1 | . | . | -0.3 | 1.5 | 6.1 | .
CCN(CC)CCNC(=O)CSc1c2c(nc3cc(Cl)ccc13)CCCC2 | -30.2 | -4.1 | 14.0 | 3.1 | -1.6 | .
CCN(CC)C(=O)CSc1nc2c(sc(=S)n2-c2ccccc2)c(=O)n1Cc1ccco1 | -23.9 | -1.3 | 24.9* | 5.0 | -2.1 | 20.9
O=S1(=O)N=C(Nc2ccc(N3CCOCC3)cc2)c2ccccc21 | 0.5 | 1.9 | -2.3 | 2.2 | -3.1 | .
COc1cc(-c2nc3ccccn3c2/N=C/c2cccc(OC)c2O)ccc1O | 5.0 | -0.3 | 4.4 | 11.3 | 7.3 | .
COC(=O)C[C@@H]1CC[C@H]2[C@@H](COc3ccc(NC(=O)Nc4ccc(C)cc4)cc3C(=O)N2C)O1 | . | . | -0.4 | -3.4 | 1.1 | .
CC(C)CN1C(=O)C[C@@]2(C(=O)N(C)c3ccc(NS(=O)(=O)C4CC4)cc32)C1c1ccccc1 (stereo not given in full) | . | . | -0.1 | -1.2 | -5.9 | .
CCOC(=O)N1CCN(C(=O)C[C@H]2C(=O)N(Cc3ccc(OC)cc3)C3=CCCC[C@@]32C(=O)OCC)CC1 | . | . | -4.8 | -6.9 | -10.4 | .
CC(C)CN1C(=O)[C@]2(CC(=O)N(C)C2c2ccccc2)c2cc(-n3cc(-c4ccccc4)nn3)ccc21 (stereo not given in full) | . | . | -5.1 | -6.5 | 11.8 | .
CC(C)N(C(=O)[C@H]1C[C@H](CC(=O)NCCc2ccccn2)C(=O)N2CCc3c([nH]c4cc(-c5ccco5)ccc34)[C@]12C)C(C)C | 9.2 | 0.6 | 39.7* | -26.5 | -8.7 | 1.3
O=C(OC12CCCN(C1)/C(=C/c1ccc(Cl)cc1)C2)c1ccccc1 (stereo not given) | . | . | -1.1 | -0.1 | 6.6 | .
COC/C=C/C1=CC2=CC(=O)C(C)(OC(=O)C3CCCC3)C(=O)C2=CO1 (stereo not given) | 28.0 | 8.6 | 46.4* | 21.7 | 3.8 | 24.4*
COc1ccc(C(=O)N2CCC(Oc3cccnc3)CC2)c(OC)c1 | . | . | 3.7 | 10.0 | 4.8 | .
NC(=O)SCC(=O)Nc1ccc(Cl)cc1 | 5.2 | 12.0 | 65.2* | -20.8 | 4.2 | 87.6*
O=C(O)c1ccc(/C=C2\SC(=S)N(NC(=O)c3ccccc3[N+](=O)[O-])C2=O)cc1 | -1.5 | 3.6 | 28.9* | 13.2 | -8.1 | 0.8
COc1ccc(N2CCN(CCCNC(=O)COc3ccc(C)cc3)CC2)cc1 | . | . | 4.8 | 0.3 | 3.0 | .
Cc1ccccc1-n1c(SCc2c(C)noc2C)nnc1-c1cccnc1 | -1.2 | 4.7 | 28.3* | 0.3 | 1.3 | 13.1
NC(=O)C1CCN(C2CC(=O)NC2=O)CC1 (stereo not given) | 2.3 | -8.0 | 64.3* | -7.8 | -8.4 | -2.1
CC(C)(C)c1ccc(Cn2cnc(-c3ccc([N+](=O)[O-])cc3)c2)cc1 | -40.0 | -3.8 | 2.0 | 0.9 | 3.8 | .
SMILES | HTRA1 inh | TCR-CD3 inh | PRMT1 inh | mABHD4 FP | SIAE inh | PRMT1 confirm
O=C(N/N=C\c1ccc([N+](=O)[O-])o1)c1cncc(Br)c1 | 15.3 | 18.7 | 34.2* | 28.0 | 12.8 | 5.5
O=C(Nc1ccc(-c2csc(Nc3ccc(Cl)cc3)n2)cc1)c1cc([N+](=O)[O-])cc(C(F)(F)F)c1 | -7.1 | -4.9 | -3.6 | -9.4 | 15.0 | .
COc1ccc2c3c(ccc2c1)C(=O)/C(=C/O)CC3 | 37.9* | 4.6 | 29.6* | 27.2 | 5.6 | 24.2*
Cc1cc(C)c(Cn2cnc(-c3ccc([N+](=O)[O-])cc3)c2)c(C)c1 | -31.9 | -7.6 | 45.9* | -11.0 | 0.8 | -5.8
CCN(C(=O)CSc1nnc(-c2cccc(Cl)c2)n1N)c1c(N)n(Cc2ccccc2)c(=O)[nH]c1=O | -8.4 | -6.5 | 31.5* | 5.1 | 0.0 | 37.7*
Cc1cc(C)cc(C(=O)OCCN(C)C2CN(Cc3cn(Cc4ccc([N+](=O)[O-])cc4)nn3)S(=O)(=O)C2)c1 (stereo not given) | . | . | -1.8 | -5.1 | -5.2 | .
CC1(C)N=C(SCC(=O)Nc2ccc(Cl)cc2)C(c2ccc(Cl)cc2)=N1 | -37.5 | -1.4 | 28.4* | -27.9 | -23.9 | 10.7
COc1ccc(Oc2c(Cl)cnn(-c3ccc(C(C)C)c(C)c3)c2=O)cc1 | . | . | 6.8 | 2.5 | 2.5 | .
O=C(CCN1CCc2ccccc2CC1)c1ccc2c(c1)OCCO2 | 0.1 | 11.1 | 40.3* | 2.1 | 1.9 | 29.2*
O=C(CSc1nc2ccccc2c(=O)[nH]1)Nc1ccc(C(=O)O)cc1 | -1.2 | 3.3 | -3.0 | -8.5 | -7.2 | .
Oc1ccc(N2CCN(c3ncnc4sc(-c5ccccc5)cc34)CC2)cc1 | 19.6 | -3.1 | 32.4* | 27.2 | 6.2 | 14.8
Cc1ccc(NC(=O)Cn2c(O)c(N=NS(=O)(=O)c3ccc(C)cc3)c3ccccc32)cc1 | -8.0 | 3.5 | 29.4* | -3.4 | -2.0 | 23.0*
O=C(CSc1nc2ccccc2c(=O)[nH]1)NC1CCCCC1 | . | . | -3.4 | 3.9 | -6.0 | .
CC(COc1ccccc1C#N)CN1CCC(C(O)(c2ccccc2)c2ccccc2)CC1 (stereo not given) | . | . | -1.0 | 8.1 | -1.8 | .
CC(COc1ccc(CC#N)cc1)CN1CCC(C(O)(c2ccccc2)c2ccccc2)CC1 (stereo not given) | . | . | 1.0 | -0.4 | 2.0 | .
O=C(NC1CCCCCC1)c1ccc[nH]c1=S | -1.4 | -9.9 | 48.8* | 2.8 | -5.0 | 3.5
C=CCOc1c(Br)cc(CNc2ccc3[nH]c(=O)[nH]c3c2)cc1OCC | 0.8 | 4.0 | 30.1* | 11.6 | 7.3 | 14.7
C=C(C)c1cccc(C(C)(C)NC(=O)Nc2ccc(OC)nc2)c1 | -4.5 | -3.7 | 25.0* | -0.1 | -2.6 | 5.1
CC1CCN(c2nc(-c3ccco3)c3c(c2C#N)CC(C)(C)OC3)CC1 | -4.7 | -4.2 | 28.1* | 16.9 | 3.6 | 24.1*
N#CCSc1nc2ccccc2c(=O)n1CCCC(=O)NCc1ccco1 | 8.7 | -4.1 | -1.6 | -1.5 | 1.7 | .
CC(c1ccccc1)N1CC[C@H]2C=CC[C@@H](C(=O)Nc3ccc(F)c(F)c3)[C@H]2C1=O (stereo not given in full) | . | . | -1.7 | -4.2 | 10.0 | .
O=C(O)c1ccc(N/N=C/c2c[nH]c3ccccc23)cc1 | 8.5 | -2.9 | 4.8 | 7.2 | 2.7 | .
COCCNc1nc(NCc2ccccc2OC)c2sccc2n1 | . | -0.4 | 0.1 | -0.7 | -1.6 | .
O=C(Nc1sc2c(c1-c1nc3ccccc3s1)CCNC2)C(F)(F)F | . | . | 40.7* | 11.5 | -0.2 | 10.5
O=C(O)c1ccc(CN2C(=O)CSC2=S)cc1 | -42.6 | -41.2 | 28.7* | -348.3 | -32.2 | 4.7
